Active and inactive are the calls of the source. The calls are words filed in the database; no cut-off is given here.
How the values were obtained:
Assay type in all cases: cell-based
BHK [1] = test: Activity at GluN1/GluN2C receptor in hamster BHK cells assessed as effect on NMDA-induced response after 24 hrs by Fluo-4 dye-based fluorescence assay; conditions: Mesocricetus auratus
BHK [2] = test: Activity at GluN1/GluN2C receptor in hamster BHK cells assessed as effect on NMDA-induced response up to 6 hrs by Fluo-4 dye-based fluorescence assay; conditions: Mesocricetus auratus
[3] = target: Glutamate receptor ionotropic, kainate 2 (Rattus norvegicus) (UniProt P42260); test: Activity at rat recombinant GluK2 receptor expressed in Xenopus oocytes assessed as effect on glutamate-induced response by two-electrode voltage clamp technique; conditions: Oocyte
Procedure, shortened: (§1)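 Oocytes injected with 1–5 ng cRNA, kept in Barth's solution at 15°C for 2–5 days. Clamped at -40 mV in 90 NaCl, 1.0 KCl, 0.5 BaCl₂, 0.005 EDTA, 10 HEPES (mM), pH 7.4, 23°C. Receptors activated by 100 µM glutamate with compound co-applied. GluK2 oocytes pretreated with 10 µM concanavalin A for 10 min. DMSO 0.05–0.5% final.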

[4] = target: Glutamate receptor 1 (Rattus norvegicus) (UniProt P19490); test: Activity at rat recombinant GluA1 receptor expressed in Xenopus oocytes assessed as effect on glutamate-induced response by two-electrode voltage clamp technique; conditions: Oocyte; procedure, shortened: as §1
[5] = target: Ionotropic glutamate receptor NMDA 1/2D (Rattus norvegicus) (UniProt P35439+Q62645); test: Activity at rat recombinant GluN1/GluN2D receptor expressed in Xenopus oocytes assessed as potentiation of 0.3 uM glycine/0.1 uM glutamate-induced activation at 10 uM by two-electrode voltage clamp technique relative to control; conditions: Oocyte

Chain of Glutamate receptor 1 (Rattus norvegicus) (P19490 whole entry): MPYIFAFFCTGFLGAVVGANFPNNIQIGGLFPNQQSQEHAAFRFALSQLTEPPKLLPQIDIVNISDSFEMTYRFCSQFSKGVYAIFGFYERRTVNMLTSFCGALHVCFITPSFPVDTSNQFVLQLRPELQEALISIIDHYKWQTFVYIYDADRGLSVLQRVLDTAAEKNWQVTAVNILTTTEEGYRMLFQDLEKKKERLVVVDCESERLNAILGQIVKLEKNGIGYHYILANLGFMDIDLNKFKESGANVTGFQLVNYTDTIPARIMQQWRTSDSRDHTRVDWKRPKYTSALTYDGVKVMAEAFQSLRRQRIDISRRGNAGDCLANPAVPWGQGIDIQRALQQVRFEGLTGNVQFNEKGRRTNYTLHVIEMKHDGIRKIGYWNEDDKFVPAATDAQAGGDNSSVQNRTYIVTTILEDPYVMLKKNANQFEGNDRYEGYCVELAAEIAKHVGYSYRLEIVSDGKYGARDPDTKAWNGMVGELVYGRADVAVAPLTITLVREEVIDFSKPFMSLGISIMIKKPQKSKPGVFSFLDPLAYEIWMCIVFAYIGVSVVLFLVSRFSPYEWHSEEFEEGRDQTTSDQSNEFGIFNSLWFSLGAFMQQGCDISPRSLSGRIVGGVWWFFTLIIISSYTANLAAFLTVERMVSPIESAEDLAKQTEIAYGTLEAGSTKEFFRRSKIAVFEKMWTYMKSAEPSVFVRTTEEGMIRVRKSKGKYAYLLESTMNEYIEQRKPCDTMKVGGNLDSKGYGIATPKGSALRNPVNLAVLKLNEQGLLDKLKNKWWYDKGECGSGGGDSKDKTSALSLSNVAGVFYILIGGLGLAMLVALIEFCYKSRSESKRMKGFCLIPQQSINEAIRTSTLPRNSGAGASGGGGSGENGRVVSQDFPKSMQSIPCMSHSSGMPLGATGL
Chain of Glutamate receptor ionotropic, kainate 2 (Rattus norvegicus) (P42260 whole entry): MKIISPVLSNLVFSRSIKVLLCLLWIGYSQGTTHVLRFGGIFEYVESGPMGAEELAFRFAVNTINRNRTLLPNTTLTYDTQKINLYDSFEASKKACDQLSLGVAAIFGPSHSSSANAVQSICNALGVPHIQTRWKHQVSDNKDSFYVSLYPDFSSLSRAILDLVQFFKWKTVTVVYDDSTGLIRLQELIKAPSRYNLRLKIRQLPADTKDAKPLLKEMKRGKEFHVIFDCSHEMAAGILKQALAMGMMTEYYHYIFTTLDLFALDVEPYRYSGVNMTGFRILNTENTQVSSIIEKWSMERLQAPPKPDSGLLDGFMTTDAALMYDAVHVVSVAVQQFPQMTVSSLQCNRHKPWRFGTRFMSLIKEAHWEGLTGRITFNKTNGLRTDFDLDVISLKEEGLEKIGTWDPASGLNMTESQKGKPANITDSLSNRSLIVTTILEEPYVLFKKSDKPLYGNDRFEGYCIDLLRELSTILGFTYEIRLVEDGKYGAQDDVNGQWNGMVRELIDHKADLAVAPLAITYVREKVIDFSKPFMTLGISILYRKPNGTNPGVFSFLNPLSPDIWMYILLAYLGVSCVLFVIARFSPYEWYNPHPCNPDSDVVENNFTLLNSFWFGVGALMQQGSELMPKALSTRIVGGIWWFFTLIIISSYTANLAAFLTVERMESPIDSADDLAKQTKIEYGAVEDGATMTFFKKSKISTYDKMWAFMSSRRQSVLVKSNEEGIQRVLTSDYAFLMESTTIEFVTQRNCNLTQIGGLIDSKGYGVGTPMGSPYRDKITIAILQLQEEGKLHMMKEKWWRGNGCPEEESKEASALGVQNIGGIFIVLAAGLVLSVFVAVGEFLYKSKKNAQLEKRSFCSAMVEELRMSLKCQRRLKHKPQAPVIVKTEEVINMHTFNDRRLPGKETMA

COc1ccc(OCC2c3cc(OC)c(OC)cc3CCN2C(=O)c2cccc(Cl)c2)cc1 (racemic) was tested, and the Activity (BHK [1]) was “inactive”, the Activity (BHK [2]) was “Active” and the Activity [3] was “inactive”. The Activity [4] was “inactive” and the Activity [5] was 353%.
